MPTP block = permeability transition pore inhibition; inhibition, % at 10 µM; isolated mouse mitochondria, Ca2+ swelling absorbance, 30 min; 360,000 tested, 1.4% active; AID 602449;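 active means inhibition of 50% or more, scaled per plate between neutral and stimulator controls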
WT yeast gro inh = growth inhibition of WT yeast, mitochondrial fusion screen | AID 1362 | inhibition, % at 10 µM | mitochondrial fusion phenotypic screen, WT strain | 190,000 tested, 2.1% active; in the data active means inhibition above about 58%; tested in S. cerevisiae
EBV gp42 block = blocks Epstein-Barr virus glycoprotein 42 binding; 220,000 tested, 0.42% active; inhibition, % (tested at 21.74 µM); Fluorescence polarization binding assay, mP read-out; AID 1085; Q1HVG2; in the data active means inhibition above about 50%
Target sequence (Q1HVG2 whole entry, looked up): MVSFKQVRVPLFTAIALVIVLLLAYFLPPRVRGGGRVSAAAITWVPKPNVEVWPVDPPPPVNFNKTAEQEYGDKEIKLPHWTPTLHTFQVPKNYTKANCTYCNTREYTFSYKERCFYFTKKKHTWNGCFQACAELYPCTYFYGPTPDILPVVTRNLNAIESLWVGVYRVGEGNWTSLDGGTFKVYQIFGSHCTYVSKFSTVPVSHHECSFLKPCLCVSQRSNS
CHOP inhibitor = inhibitors of CHOP induction in ER stress response | CHO-K1 CHOP-promoter luciferase, tunicamycin-induced, 15-18 h | inhibition, % at 10 µM | 220,000 tested, 3.8% active;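 active means compounds that reduced the stress-induced luciferase reporter signal by more than about 70% of percent inhibition, limit read from the data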
TbMetRS inhib = blocks T. brucei methionyl-tRNA synthetase activity; purified T. brucei MetRS, ATP depletion, Kinase-Glo luminescence; inhibition, % at 11.9 µM; 360,000 tested, 0.4% active; AID 624268;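 active means inhibition above a per-plate cutoff of the control wells' mean inhibition plus 3 SD, cut at about 5.5% in these data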
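Assay system: T. brucei methionyl-tRNA synthetase, purified | Medium: HEPES buffer with MgCl2, KCl, DTT, spermine, BSA, pyrophosphatase | Compound: 11.9 µM single point | Incubation: 15 min enzyme-compound preincubation, 2 h reaction, 10 min detection, 25 °C | Measured by: Kinase-Glo luciferase luminescence reporting remaining unconsumed ATP | Measure: % inhibition normalized to control-well medians | Replication: Singlicate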
GRIN3A LBD mod = NR3A (human) ligand-binding domain modulation; NR3A LBD differential scanning fluorimetry, Tm shift; 0% = protein alone, 100% = glycine-bound protein; Tm shift relative to glycine control, % at 25 µM; 340,000 tested, 2.5% active; AID 1259313;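 active means melting temperature shift of at least 10% of the positive control shift, at one fixed dose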
Of the large screens only hits and unclear results are named; the others gave an inactive call. An excerpt weighted towards active compounds, which were near 6.4% of everything screened.

C=CCc1cc(C=O)cc(OC)c1OCc1ccc(Cl)cc1	none
COc1ccc(Br)cc1C(=O)Nc1ccc(NC(=O)c2ccco2)cc1	GRIN3A LBD mod 18
N#Cc1c(N2CCN(C(=O)c3ccccc3Cl)CC2)nc(-c2ccccc2)c2c1CCCC2	none
CCOc1ccc2c(=O)c(Oc3ccccc3)c(C)oc2c1	CHOP inhibitor 76
CC(=O)N1c2ccccc2C(C)(c2ccccc2)CC1(C)C (configuration not stated)	none
Cc1noc(C)c1S(=O)(=O)Nc1ccc(C(=O)Nc2ccc(OC(F)(F)F)cc2)cc1	GRIN3A LBD mod 12 (no result: WT yeast gro inh, EBV gp42 block, CHOP inhibitor)
C=CCNC(=O)c1onc(CSc2cccc(Cl)c2)c1C(=O)O	none
CC(C)(C)CC(=O)Nc1nnc(C(F)(F)F)s1	none
COc1ccc2cc3c(N)nn(C(=O)c4ccc(F)cc4)c3nc2c1	none (no result: WT yeast gro inh)
Cc1ccc(-c2cc(C(=O)NCc3cnn(C)c3C)c3cc(Br)ccc3n2)cc1	CHOP inhibitor 78
O=[N+]([O-])c1ccc(/C=C/C2=NN(c3ccccc3)C(c3ccco3)C2)cc1 (configuration not stated)	GRIN3A LBD mod 263
COc1ccccc1/C=C/CN1CCCC(CO)(Cc2cccc(Cl)c2)C1 (configuration not stated)	WT yeast gro inh 65.0
Cc1cc(C)cc(OCC(=O)Nc2cc(C)on2)c1	none
CCOC(=O)c1ccc(NC(=O)NCc2c(C)nn(CC)c2C)cc1	none
c1ccc(NCc2nc3ccccc3n2CCOc2ccccc2)cc1	WT yeast gro inh 77
COC[C@@H]1CCCN1c1ccc2c(c1)O[C@H](COCc1ccccc1)CN([C@H](C)c1ccccc1)S2(=O)=O	none (no result: WT yeast gro inh, EBV gp42 block, CHOP inhibitor, GRIN3A LBD mod)
Cc1[nH]c2ccccc2c1C(=O)CSc1nc2ccccc2[nH]1	GRIN3A LBD mod 19
O=C(N/N=C/c1ccc([N+](=O)[O-])o1)c1cn(-c2ccccc2)nc1-c1ccccc1	CHOP inhibitor 95, GRIN3A LBD mod 13
COc1ccccc1CNc1nc2nc(C)c(C)c(=O)n2[nH]1	WT yeast gro inh 78.7
Cc1nc(-c2cccc(NS(=O)(=O)c3ccc4ccccc4c3)c2)cs1	WT yeast gro inh 60, GRIN3A LBD mod 10
Cn1cnnc1SC1c2cccc3cccc(c23)C1NS(=O)(=O)c1ccccc1 (configuration not stated)	none
O=C(Nc1cccc(Cl)c1)c1csc(-c2ccccc2)n1	WT yeast gro inh 61
FC(F)C(F)(F)Oc1cccc(-c2n[nH]c(=S)n2Cc2ccccc2)c1	GRIN3A LBD mod 20.8 (no result: WT yeast gro inh, EBV gp42 block, CHOP inhibitor)
O=C1C2C3C=CC(C3=C3CCCCC3)C2C(=O)N1Cc1ccccc1 (configuration not stated)	CHOP inhibitor 86.2 (no result: GRIN3A LBD mod)
N#Cc1c(NCCCO)nc(-c2ccccc2)c2c1CCCC2	CHOP inhibitor 78
CCCCc1ccc(NC2=NCC(=O)N2CCc2ccccc2)cc1	CHOP inhibitor 95.0
COC(=O)c1ccc(N2C(=O)CC(SCCN)C2=O)cc1 (configuration not stated)	GRIN3A LBD mod 12
O=C(CN1CCCCC1)N1CCCc2c1c(=O)oc1ccc(OCc3ccccc3)cc21	none
Cc1sc2cc3c(c(C(=O)c4ccccc4)[n+]2c1C)-c1cccc2cccc-3c12	WT yeast gro inh 69.6 (no result: MPTP block, TbMetRS inhib)
Cc1ccnc(SCCn2c(N3CCOCC3)nc3c2c(=O)[nH]c(=O)n3C)n1	none (no result: WT yeast gro inh, EBV gp42 block, CHOP inhibitor)
COCCCNC(=S)N1CCCN(c2nc3cc(C)c(C)cc3cc2C#N)CC1	none
Cc1ccc(-n2[nH]c(C)c(C=Nc3ccc(Br)cn3)c2=O)cc1	CHOP inhibitor 79.6
Cc1cc(-c2ccccc2)c(C#N)c(=S)[nH]1	EBV gp42 block 83
Cc1cc(C)n(Cc2ccc(Cl)c(Cl)c2)c(=O)c1S(=O)(=O)c1ccccc1	CHOP inhibitor 74
O=C1CN(C(=O)COC(=O)c2cccc(Br)c2)c2ccccc2N1	none (no result: WT yeast gro inh, EBV gp42 block, CHOP inhibitor)
CCN1C(=O)C(F)(CC)C(=O)c2ccccc21 (configuration not stated)	GRIN3A LBD mod 13
Cc1c([N+](=O)[O-])c(C(=O)Nc2ccc3c(c2)OCCO3)nn1C	GRIN3A LBD mod 10
COC(=O)c1ccccc1NC(=O)c1cc(-c2cccs2)on1	CHOP inhibitor 74.8
C[C@@H]1CN([C@@H](C)CO)C(=O)c2cc(NC(=O)CCC(F)(F)F)ccc2O[C@H]1CN(C)Cc1ccc(Cl)c(Cl)c1	none (no result: WT yeast gro inh, EBV gp42 block, CHOP inhibitor)
CN(C)S(=O)(=O)c1ccc(N2CCCC2)c(C(=O)NCc2cccc(C(F)(F)F)c2)c1	none
CCn1cc(C(=O)NCCc2ccc(C)cc2)c(=O)c2cc(S(=O)(=O)N(C)C)ccc21	none (no result: MPTP block, WT yeast gro inh, EBV gp42 block, CHOP inhibitor, TbMetRS inhib)
O=S(=O)(NC1CCCCC1Nc1ccccc1)c1ccccc1 (configuration not stated)	none
Cc1cc(C)c(OCCCCNCc2ccccc2)c(Cl)c1	CHOP inhibitor 75
Cc1cc(CNC(=O)COc2c(F)c(F)cc(F)c2F)c2ccccc2n1	none
Cc1ccc(OCC(=O)NNC(=O)c2ccc(NC(=O)C3CC3)cc2)c(C)c1	GRIN3A LBD mod 28 (no result: WT yeast gro inh, EBV gp42 block, CHOP inhibitor)
CC(C)C[C@H]1CNC(=S)N1CC1CCCN1C[C@H](Cc1ccccc1)N1C[C@H](Cc2ccccc2)N(CC2CCCCC2)C1=S (some centres not stated)	none (no result: WT yeast gro inh, EBV gp42 block, CHOP inhibitor, GRIN3A LBD mod)
CNC(=O)c1ccc(-c2ccc(OC)cc2)s1	none
C[C@@H]1C(=O)NC2=Nc3cccc(Cl)c3CN21	none (no result: MPTP block, WT yeast gro inh, EBV gp42 block, TbMetRS inhib, GRIN3A LBD mod)
Cc1ccc(-c2csc(=S)[nH]2)cc1	none
COc1cccc(NC(=O)Nc2ccc3c(c2)nc(C)n3C)c1	none
CC(NC(=O)C1CCN(S(=O)(=O)c2cc([N+](=O)[O-])ccc2Cl)CC1)c1ccccc1 (configuration not stated)	none
Cc1nc2sccn2c(=O)c1S(=O)(=O)NCC1CCN(Cc2ccccc2Cl)CC1	GRIN3A LBD mod 12 (no result: WT yeast gro inh, EBV gp42 block, CHOP inhibitor)
CN(N)c1ccc2c(C(F)(F)F)cc(C(F)(F)F)nc2n1	none
Cc1ccc(NC(=S)NCCO)c(C)c1	none
S=C(Nc1cccc(Cl)c1)N1CCN(Cc2ccccc2)CC1	none
CCOc1ccc(C2=Nc3ccc(Br)cc3C(c3ccc(N4CCOCC4)cc3)=NN2)cc1	none
Cc1cccc(N2CCN(CC(=O)Nc3ccc(-n4cnnn4)cc3)CC2)c1C	CHOP inhibitor 94
CC1=NN(C(=O)Cn2nc([N+](=O)[O-])c(Br)c2C)C(O)(C(F)(F)F)C1 (configuration not stated)	none
Cc1ccc2nc(-c3ccccc3)c(CN3CCSCC3)n2c1	none
O=C1c2ccccc2C(=O)N1SC1CCCCC1	CHOP inhibitor 72
CCC(=O)c1cn(CC(=O)NCc2ccco2)c2ccccc12	none
